{"data": "Measured values collected from several papers", "target": "Rhodopsin kinase GRK7 (GRK7, Homo sapiens, UniProt Q8WTQ7)", "Residues used in one study (Q8WTQ7 1-553)": "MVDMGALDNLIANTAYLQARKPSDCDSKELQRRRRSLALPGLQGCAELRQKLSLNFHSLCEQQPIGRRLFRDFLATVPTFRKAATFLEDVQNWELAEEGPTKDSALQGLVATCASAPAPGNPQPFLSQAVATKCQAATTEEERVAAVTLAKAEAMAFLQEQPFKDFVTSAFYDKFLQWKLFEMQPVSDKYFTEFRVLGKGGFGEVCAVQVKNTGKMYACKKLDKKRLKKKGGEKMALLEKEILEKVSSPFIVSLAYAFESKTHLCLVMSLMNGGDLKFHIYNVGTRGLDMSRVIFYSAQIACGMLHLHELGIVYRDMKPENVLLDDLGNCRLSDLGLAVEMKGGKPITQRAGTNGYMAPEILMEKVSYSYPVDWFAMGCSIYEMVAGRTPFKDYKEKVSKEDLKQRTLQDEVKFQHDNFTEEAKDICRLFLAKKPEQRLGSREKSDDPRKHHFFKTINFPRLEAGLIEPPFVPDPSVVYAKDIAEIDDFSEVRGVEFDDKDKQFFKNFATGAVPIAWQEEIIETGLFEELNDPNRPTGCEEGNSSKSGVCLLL", "note": "Protocols differ between the studies behind these lines."}
{"Structure (SMILES)": "O=C(N1CCS(=O)(=O)CC1)N1C[C@H](c2ccc(OC(F)(F)F)cc2)C[C@H](c2nc(C3CC3)no2)C1", "assay": "cell-free assay, competition with immobilised ligand", "setting": "1 µM", "quantity": "remaining binding", "result": "100%"}
{"Structure (SMILES)": "Cc1cnc(NC2CCOCC2)nc1-n1cnc(C(=O)NC(CN)c2cc(F)cc(Cl)c2)c1 (stereo not drawn)", "assay": "enzyme activity, inhibitor, radiometric", "setting": "1 µM", "quantity": "remaining activity", "result": "85%"}
{"Structure (SMILES)": "COc1cc2ncnc(Nc3ccc(Oc4ccccc4)c(C)c3C)c2cc1OC", "assay": "enzyme activity, inhibitor", "setting": "1 µM", "quantity": "inhibition", "result": "0%"}
{"Structure (SMILES)": "CC(C)(C)c1nc(-c2cccc(NS(=O)(=O)c3c(F)cccc3F)c2F)c(-c2ccnc(N)n2)s1", "assay": "enzyme activity, inhibitor, radiometric", "setting": "1 µM", "quantity": "remaining activity", "result": "76%"}
{"Structure (SMILES)": "CN1CCN(c2cnc3c(C4CCN(C(=O)c5ccc(OC(F)(F)F)cc5N)CC4)ncnc3c2)CC1", "assay": "cell-free assay, competition with immobilised ligand", "setting": "1 µM", "quantity": "remaining binding", "result": "87%"}
{"Structure (SMILES)": "N#CCCc1ccc2c(c1)-c1[nH]c3ccc([N+](=O)[O-])cc3c1CC(=O)N2", "assay": "cell-free assay", "setting": "0.5 µM", "quantity": "remaining signal", "result": "97.7%"}
{"Structure (SMILES)": "O=C(Nc1cnn(-c2csc(C(=O)NC3COC3)c2)c1)Nc1ccccc1Cl", "assay": "enzyme activity, inhibitor", "setting": "5 µM", "quantity": "remaining activity", "result": "96.4%"}
{"Structure (SMILES)": "CCCOc1ccc(OC)c(F)c1C(=O)c1ccc(C(=O)N[C@@H]2CNC[C@H]2NC(=O)c2ccc3[nH]ncc3c2)cc1", "assay": "enzyme activity, inhibitor", "setting": "10 µM", "quantity": "remaining activity", "result": "107%"}
{"Structure (SMILES)": "CN1CC(Oc2cnc(C#N)cc2-c2ccn3nc(NC(=O)C4CC4)cc3c2)C1", "assay": "enzyme activity, inhibitor", "setting": "1 µM", "quantity": "inhibition", "result": "-8%"}
{"Structure (SMILES)": "O=C(O)[C@@H]1[C@@H](Cn2nnc3ccccc3c2=O)CC[C@H]1C(=O)c1ccc(OCCC2CCOCC2)cc1", "assay": "cell-free assay, competition with immobilised ligand", "setting": "1 µM", "quantity": "remaining binding", "result": "100%"}
{"Structure (SMILES)": "COc1cc2c(N3CCN(C(=O)Nc4ccc(OC(C)C)cc4)CC3)ncnc2cc1OCCCN1CCCCC1", "assay": "cell-free assay", "setting": "0.5 µM", "quantity": "remaining signal", "result": "104%"}
{"Structure (SMILES)": "Cc1nc(Cc2cccc(C(F)(F)F)c2)sc1-c1ccc(C(N)=O)nc1", "assay": "cell-free assay, competition with immobilised ligand", "setting": "1 µM", "quantity": "remaining binding", "result": "100%"}
{"Structure (SMILES)": "O=C1Nc2ccc(Cl)cc2C1=Cc1cc(Cl)c(O)c(Cl)c1", "assay": "cell-free assay", "setting": "0.5 µM", "quantity": "remaining signal", "result": "97.3%"}
{"Structure (SMILES)": "Cc1c(NC(=O)c2cc(C(N)=O)nc3cc(F)ccc23)c(C(F)(F)F)nn1Cc1ccc(C#N)cc1", "assay": "cell-free assay, competition with immobilised ligand", "setting": "1 µM", "quantity": "remaining binding", "result": "75%"}
{"Structure (SMILES)": "COc1cc(Cl)c(C(=O)N[C@@H](CN[C@H]2CC[C@@H](N)CC2)Cc2ccc(C#N)cc2)cc1-c1ccc(CN[C@H](C)c2ccc(C)cc2)o1", "assay": "enzyme activity, inhibitor", "setting": "1 µM", "quantity": "remaining activity", "result": "102%"}
{"Structure (SMILES)": "CCN(CC)c1ccc(C2=NNC(=O)CC2C)cc1[N+](=O)[O-] (stereo not drawn)", "assay": "enzyme activity, inhibitor", "setting": "10 µM", "quantity": "remaining activity", "result": "100%"}
{"Structure (SMILES)": "CCCS(=O)(=O)Nc1ccc(F)c(C(=O)c2c[nH]c3ncc(-c4ccc(Cl)cc4)cc23)c1F", "assay": "enzyme activity, inhibitor", "setting": "1 µM", "quantity": "inhibition", "result": "< 10%"}
{"Structure (SMILES)": "C[C@@H]1CCN(c2nccc(-c3cnn4ncccc34)n2)C1", "assay": "binding", "setting": "1 µM", "quantity": "remaining binding", "result": "82%"}
